Assay [1] deals with CHK reaction in HCT-116 cells. Kind of assay: Inhibition of [3H]PCho formation from [3H]Cho in whole HCT-116 cells. In kind it is cell-based, human. The conditions noted are these: HCT-116 cells incubated with [3H]Cho. In short, it runs like this: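 HCT-116 cells incubated with [3H]Cho plus test compound over a range of concentrations; [3H]PCho formed from [3H]Cho measured to follow dose-dependent change in cellular choline phosphorylation.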

In the next assay the target is Δ49N CHKA2 (Homo sapiens, UniProt P35790). Kind of assay: Lineweaver-Burk reaction kinetics against Δ49N CHKA2. In kind it is biochemical. The conditions noted are these: 0.1, 1 or 10 μM inhibitor; choline or ATP varied, the other kept at KM. In short, it runs like this: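 Δ49N CHKA2 reaction kinetics run without inhibitor or with test compound at 0.1, 1 or 10 μM. Choline varied with ATP fixed at KM, or ATP varied with choline fixed at KM; double-reciprocal (Lineweaver–Burk) plots used to assign inhibition type versus each substrate.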

This note sets out measurements from article PMC4071626 (MedChemComm, 2013).

Sequence of Δ49N CHKA2 (P35790 50-457 limits assumed, stated change not applied): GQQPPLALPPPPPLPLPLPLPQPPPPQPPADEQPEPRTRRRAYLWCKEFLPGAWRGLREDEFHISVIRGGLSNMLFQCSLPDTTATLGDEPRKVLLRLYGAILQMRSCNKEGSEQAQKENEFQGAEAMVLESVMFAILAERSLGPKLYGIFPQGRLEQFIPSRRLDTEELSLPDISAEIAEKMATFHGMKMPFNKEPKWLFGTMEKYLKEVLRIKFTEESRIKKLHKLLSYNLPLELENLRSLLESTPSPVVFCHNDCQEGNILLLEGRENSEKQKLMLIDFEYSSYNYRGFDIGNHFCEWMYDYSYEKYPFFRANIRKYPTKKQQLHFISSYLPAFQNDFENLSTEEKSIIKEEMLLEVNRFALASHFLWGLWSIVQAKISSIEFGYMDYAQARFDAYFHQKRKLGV

For the molecule `CN(C)c1cc[n+](CCCCCCCCCCCC[n+]2ccc(N(C)C)cc2)cc1.[Br-].[Br-]` [Compound 8], in assay [1], the “Concentration above which [3H]PCho formation is inhibited >75%” value was “above 6.5 ± 4 μM”. The “Type of inhibition (Lineweaver-Burk plots)” value on Δ49N CHKA2 was “competitive with choline, but not with ATP”. Take `CN(C)c1cc[n+](CCCCCCCCCCCCn2cnc3c(N)ncnc32)cc1.[Br-]` [Compound 12]: at Δ49N CHKA2, the “Type of inhibition (Lineweaver-Burk plots)” value is on record as “mixed type of inhibition”. Take `CN(C)c1cc[n+](CCCCCCCCCCCCCC[n+]2ccc(N(C)C)cc2)cc1.[Br-].[Br-]` [Compound 13]: the “Concentration above which [3H]PCho formation is inhibited >75%” value in assay [1] is above 2.4 ± 1 µM.
